Published values gathered from unrelated publications.
UCK1: UCK1 (Homo sapiens, UniProt Q9HA47)
STK16: Serine/threonine-protein kinase 16 (STK16, Homo sapiens, UniProt O75716)
PIK3C2B: Phosphatidylinositol 4-phosphate 3-kinase C2 domain-containing subunit beta (PIK3C2B, Homo sapiens, UniProt O00750)
Nectin-4: Nectin-4 (Homo sapiens, UniProt Q96NY8)

SMILES	target	effect on	method	notes	Kd
Nc1ccn([C@@H]2O[C@H](CO)[C@@H](O)[C@H]2O)c(=O)n1	UCK1	binding	fluorescence		15.9 nM
CCCN1CCN(c2ccc(-c3cncc(Cl)c3N3CCC4(CCNC4=O)CC3)cc2)CC1	STK16	cell-free assay		lysate	19400 nM
Cc1cnc(-c2ccc(-c3ccc(NC(=O)Nc4c(F)cc(F)cc4F)cc3F)c3c2C(=O)NC3)[nH]1	Aurora kinase B (AURKB, Homo sapiens, UniProt Q96GD4)	binding	competition with immobilised ligand		3.1 nM
NC(=O)c1ncn([C@@H]2O[C@H](COP(=O)(O)O)[C@@H](O)[C@H]2O)c1N	Adenylosuccinate lyase (ADSL, Homo sapiens, UniProt P30566)	binding	ITC		34000 nM
CCN(CC)c1ccc2cc(C(=O)NCCNC(=O)c3ccc(-c4cc(-c5ccc(C#N)cc5)nc(-c5ccco5)c4)cc3)c(=O)oc2c1	Myc proto-oncogene protein (MYC, Homo sapiens, UniProt P01106)	binding	SPR		151 nM
Nc1ncnc2c1ncn2[C@@H]1O[C@H](COP(=O)(O)O)[C@@H](O)[C@H]1O	Adenylosuccinate lyase (ADSL, Homo sapiens, UniProt P30566, R303C)	binding	ITC		130000 nM
NC(=O)C1=CN([C@@H]2O[C@H](COP(=O)(O)OP(=O)(O)OC[C@H]3O[C@@H](n4cnc5c(N)ncnc54)[C@H](OP(=O)(O)O)[C@@H]3O)[C@@H](O)[C@H]2O)C=CC1	ZMO1885 (Zymomonas mobilis, UniProt Q5NLA1, Y343W)	binding			702000 nM
CC(=O)N[C@H](C(=O)N[C@H](C(=O)N[C@@H](Cc1ccccc1)C(=O)N[C@H](C(=O)N[C@@H](CO)C(=O)N[C@@H](Cc1c[nH]c2ccccc12)C(=O)N[C@@H](CCC(=O)O)C(=O)N[C@@H](CCC(=O)O)C(=O)N[C@@H](Cc1ccc(O)cc1)C(=O)N[C@@H](CC(C)C)C(=O)N[C@@H](CC(=O)O)C(=O)N[C@@H](Cc1c[nH]c2ccccc12)C(=O)N[C@H](C(N)=O)C(C)C)[C@@H](C)O)C(C)C)[C@@H](C)O	Proprotein convertase subtilisin/kexin type 9 (PCSK9, Homo sapiens, UniProt Q8NBP7)	binding	SPR		667 nM
O=c1ccn([C@@H]2O[C@H](CO)[C@@H](O)[C@H]2O)c(=O)[nH]1	UCK1	binding	fluorescence		56.4 nM
C=CC(=O)N1CCC(C(=O)N(C)CC(=O)N2CCN(c3nc(-c4cnc(N)nc4C(F)F)nc(N4CCOCC4)n3)CC2)CC1	PIK3C2B	binding	competition with immobilised ligand		155 nM
CC(=O)N[C@H](C(=O)N1C[C@H](O)C[C@H]1C(=O)NCc1ccc(-c2scnc2C)cc1)C(C)(C)SCCCCCCNC(=O)C[C@@H]1N=C(c2ccc(Cl)cc2)c2c(sc(C)c2C)-n2c(C)nnc21	Bromodomain-containing protein 3, BD2 (BRD3, Homo sapiens, UniProt Q15059)	binding	ITC		39 nM
Cc1cc(Nc2cc3ncccc3c(N[C@@H]3C[C@H]4CC[C@@H](C3)N4CCC#N)n2)n[nH]1	STK16	binding	competition with immobilised ligand		110 nM
CCC(=O)N1CCC(C(=O)N(C)CC(=O)N2CCN(c3nc(-c4cnc(N)nc4C(F)F)nc(N4CCOCC4)n3)CC2)CC1	PIK3C2B	binding	competition with immobilised ligand		365 nM
CCCC[C@@H]1NC(=O)[C@H](Cc2ccc(O)cc2)NC(=O)[C@@H]2CCCN2C(=O)[C@H](CC(=O)O)NC(=O)[C@H](C)NC(=O)[C@H](Cc2ccccc2)NC(=O)[C@@H]2CSCCC(=O)N3CN(CN(C3)C(=O)CCSC[C@@H](C(=O)N[C@@H](CNC(=O)Cn3cc(CCC(=O)NCCC(=O)N(C)CC(=O)N(C)CC(=O)N(C)CC(=O)N(C)CC(=O)N(C)CC(=O)N(C)CC(=O)N(C)CC(=O)N(C)CC(=O)N(C)CC(=O)N(C)CC(=O)N[C@H]4CSCCC(=O)N5CN6CN(C5)C(=O)CCSC[C@H](NC(=O)[C@@H](CC(=O)O)NC(=O)[C@H](Cc5cccc7ccccc57)NC(=O)[C@@H]5CCCN5C4=O)C(=O)N[C@@H](CCSC)C(=O)N[C@@H](CCCCNC(=N)N)C(=O)N[C@@H](CC(=O)O)C(=O)N[C@@H](Cc4c[nH]c5ccccc45)C(=O)N[C@@H](CO)C(=O)N[C@@H]([C@@H](C)O)C(=O)N4CCC[C@H]4C(=O)N4C[C@H](O)C[C@H]4C(=O)N[C@@H](Cc4c[nH]c5ccccc45)C(=O)N[C@H](C(N)=O)CSCCC6=O)nn3)C(N)=O)NC1=O)C(=O)CCSC[C@H](NC(C)=O)C(=O)N[C@@H](CC(C)(C)C)C(=O)N1CCC[C@H]1C(=O)N[C@@H](CCC(=O)O)C(=O)N[C@H](C)C(=O)N1CCC[C@H]1C(=O)N[C@@H](Cc1ccc(O)cc1)C(=O)N2	Nectin-4	binding	SPR		2.6 nM
Cc1cc2nc3c(=O)[nH]c(=O)nc-3n(C[C@H](O)[C@H](O)[C@H](O)COP(=O)(O)OP(=O)(O)OC[C@H]3O[C@@H](n4cnc5c(N)ncnc54)[C@H](O)[C@@H]3O)c2cc1C	Heterogeneous nuclear ribonucleoprotein U-like protein 1 (HNRNPUL1, Homo sapiens, UniProt Q9BUJ2)	binding		lysate	11 nM
CCCCc1nc2cc(/C=C/C(=O)NO)ccc2n1CCN(CC)CC	Histone deacetylase 2 (HDAC2, Homo sapiens, UniProt Q92769)	cell-free assay			1300 nM
CCCC[C@@H]1NC(=O)[C@H](Cc2ccc(O)cc2)NC(=O)[C@@H]2CCCN2C(=O)[C@H](CC(=O)O)NC(=O)[C@H](C)NC(=O)[C@H](Cc2ccccc2)NC(=O)[C@@H]2CSCCC(=O)N3CN(CN(C3)C(=O)CCSC[C@@H](C(=O)N[C@@H](C)C(N)=O)NC1=O)C(=O)CCSC[C@H](NC(C)=O)C(=O)N[C@@H](CC(C)(C)C)C(=O)N1CCC[C@H]1C(=O)N[C@@H](CCC(=O)O)C(=O)N[C@H](CCCCNC(=O)CCc1cn(CCOCCOCCOCCOCCOCCC(=O)N[C@H]3CSCCC(=O)N4CN5CN(C4)C(=O)CCSC[C@H](NC(=O)[C@@H](CC(=O)O)NC(=O)[C@H](Cc4cccc6ccccc46)NC(=O)[C@@H]4CCCN4C3=O)C(=O)N[C@@H](CCSC)C(=O)N[C@@H](CCCCNC(=N)N)C(=O)N[C@@H](CC(=O)O)C(=O)N[C@@H](Cc3c[nH]c4ccccc34)C(=O)N[C@@H](CO)C(=O)N[C@@H]([C@@H](C)O)C(=O)N3CCC[C@H]3C(=O)N3C[C@H](O)C[C@H]3C(=O)N[C@@H](Cc3c[nH]c4ccccc34)C(=O)N[C@H](C(N)=O)CSCCC5=O)nn1)C(=O)N1CCC[C@H]1C(=O)N[C@@H](Cc1ccc(O)cc1)C(=O)N2	Nectin-4	binding	SPR		1.8 nM
